What was measured:
[1] = folding enthalpy; higher = less favourable; fluorescence melt of hairpins on a sequencing array, two-state fit; settings: sodium 0.088 M
Procedure, shortened: (§1)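 Folding enthalpy and melting temperature come from bootstrapped two-state fits to Cy3 fluorescence of library hairpins carrying annealed Cy3 and quencher oligos on a sequenced MiSeq flow cell. Imaging was done in 50 mM Na-HEPES pH 8.0, 25 mM NaCl, stepping by 2.5 °C up to 60 °C, and signals were normalised to pre-quench Cy3 and to control constructs. Results of four replicates were combined by inverse variance, and fitted temperatures were raised by 9.35 °C to match UV melts.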

[2] = melting temperature; fluorescence melt of hairpins on a sequencing array, two-state fit, raised by 9.35 °C to match UV melts; settings: sodium 0.088 M
Procedure, shortened: as §1

Sequence | folding enthalpy [1] | Tm [2]
GAGTGCCGAAAGGCCCTC (((.(((....))).))) | -18.3 kcal/mol | 51.3 °C
GCTAGGGGAAACCCTAAC (.(((((....))))).) | -13.4 kcal/mol | 32.1 °C
GATTCCGAAAGGAAATC ((((((....))).))) | -21.4 kcal/mol | 41.5 °C
GATCAATGATTTGATC ((((((....)))))) | -32.7 kcal/mol | 44.8 °C
GCTCGGCGAAAGCCAGC (((.(((....)))))) | -17.4 kcal/mol | 62.9 °C
GATCTTTGCAAAGATC ((((((....)))))) | -57.2 kcal/mol | 50.9 °C
GATCCCTCAGGGATC ((((((...)))))) | -37.2 kcal/mol | 65 °C
GAGACCGAAAGGTCACTC ((((((....)))..))) | -13.8 kcal/mol | 55.1 °C
GACTACGAAAGTATCGTC ((((((....)))..))) | -20.4 kcal/mol | 31.1 °C
GCATCCGAAAGGAACTGC ((((((....)))..))) | -17.1 kcal/mol | 33.5 °C
GATGGACGAAAGTCTATC (((.(((....))).))) | -30.9 kcal/mol | 52.9 °C
GGTTACGGAAACGTGATC (.(.(((....))).).) | -16.3 kcal/mol | 30.4 °C
GCGGCCCTCCGC ((((....)))) | -26.5 kcal/mol | 59.6 °C
GCGGAATCCGC ((((...)))) | -23.4 kcal/mol | 51.7 °C
GATCTCTCAGGAGATC ((((((....)))))) | -48 kcal/mol | 54.2 °C
GCGCTTCCGAAAGGACGC (((..(((....)))))) | -20.3 kcal/mol | 52 °C
GCTGTCGGAAACGATGGC ((..(((....)))..)) | -33.5 kcal/mol | 47.8 °C
GCGTAAGACGC ((((...)))) | -21.3 kcal/mol | 53 °C
GAGTCCCCGAAAGGGCTC (((..(((....)))))) | -19.2 kcal/mol | 44.4 °C
CGAACGGAAACGTCGTCG ((((((....)))..))) | -18.3 kcal/mol | 47.1 °C
CGCATGCGGAAACGCGCG (((..(((....)))))) | -20.8 kcal/mol | 52.1 °C
CGCGGACGGCTCCGCG ((((((....)))))) | -23.5 kcal/mol | 68.5 °C
GCGTTGCGAAAGCTAAGC ((.(.((....)).).)) | -26.9 kcal/mol | 59.2 °C

Sequence | folding enthalpy [1] | Tm [2]
GGGTGAGGAAACTCATCC ((.((((....)))).)) | -43.1 kcal/mol | 49.2 °C
GCGCAGGGAAACCTGCAC (.(((((....))))).) | -12.7 kcal/mol | 47.6 °C
GGAGTATCGAAAGATTCC (((..(((....)))))) | -13.1 kcal/mol | 26.6 °C
GCATCCGAAAGGAATGC ((((((....))).))) | -32.3 kcal/mol | 55.4 °C
GGCACGGGAAACCATGCC ((((.((....)).)))) | -30.5 kcal/mol | 49.3 °C
GATCGTTTTGACGATC ((((((....)))))) | -40.3 kcal/mol | 57.2 °C
GTTGCAGGAAACTGCAGC (.(((((....))))).) | -17.4 kcal/mol | 51.5 °C
GTCTTAGCGAAAGCTGAC (((..(((....)))))) | -14.9 kcal/mol | 39 °C
GGTTGCGGAAACGTAACC ((((.((....)).)))) | -47.9 kcal/mol | 54 °C
GGGATTGGAAACGATCTC (.(((.(....).))).) | -15.3 kcal/mol | 31.4 °C
GCCTTGCGAAAGCTCGGC (((..((....))..))) | -21.9 kcal/mol | 53.1 °C
GAACCGGAAACGGTTC ((((((....)))))) | -33 kcal/mol | 67.4 °C
GATCTTCGTAAGATC ((((((...)))))) | -30.9 kcal/mol | 45.2 °C
GATCTTTATAAGATC ((((((...)))))) | -33.3 kcal/mol | 44 °C
GATCGGATCGCCGATC ((((((....)))))) | -32.2 kcal/mol | 55.8 °C
GATCACGGACGTGATC ((((((....)))))) | -37.7 kcal/mol | 67.2 °C
GTTGAGGGAAACCTCAAC (((((((....))))))) | -42.2 kcal/mol | 59.8 °C
GATCCCGAAAGGGTAATC ((((((....)))..))) | -10.8 kcal/mol | 31.2 °C
GAGTGCGGAAACACACTC (((((.(....).))))) | -28.4 kcal/mol | 47.5 °C
GATCATTGTATGATC ((((((...)))))) | -30.9 kcal/mol | 49.5 °C
GGTTTACGAAAGTAGACC (((.(((....))).))) | -34.9 kcal/mol | 51 °C
CGAGCGGAAACGCGTCG ((((((....))).))) | -13.2 kcal/mol | 53.6 °C
GTCTGGGGAAACCTGGAC (((..((....))..))) | -23.9 kcal/mol | 41 °C

Reference: the array DNA melting data of Ke et al. (doi:10.1101/2024.01.08.574731)
